Reference: the M2OR odorant receptor database

How the values were obtained:
Details in all cases: stereoisomer not certain
OR5AN1 (Homo sapiens) = target: T1, OR5AN1 (Homo sapiens) (UniProt Q8NGI8)
T1 sequence (whole entry): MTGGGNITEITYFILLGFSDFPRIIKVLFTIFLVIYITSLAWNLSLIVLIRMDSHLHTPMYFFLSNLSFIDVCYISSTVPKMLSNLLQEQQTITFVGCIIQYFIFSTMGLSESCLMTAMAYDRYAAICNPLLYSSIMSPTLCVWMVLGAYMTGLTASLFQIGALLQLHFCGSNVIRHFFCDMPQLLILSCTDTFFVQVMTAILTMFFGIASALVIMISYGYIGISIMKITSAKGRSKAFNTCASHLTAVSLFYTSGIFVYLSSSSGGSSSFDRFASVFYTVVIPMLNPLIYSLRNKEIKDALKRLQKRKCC
How it was run: (§1)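 Each receptor–molecule pair is labelled responsive or non-responsive (inactive) according to whether the original authors judged the measured signal statistically different from baseline. The data were taken from the main text and supplementary material of published papers and checked for typos and inconsistencies. Assay methods differed by source, with transient luciferase assays in mammalian cell lines being common.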

OR5AC2 (Homo sapiens) = target: T2, OR5AC2 (Homo sapiens) (UniProt Q9NZP5)
T2 sequence (whole entry): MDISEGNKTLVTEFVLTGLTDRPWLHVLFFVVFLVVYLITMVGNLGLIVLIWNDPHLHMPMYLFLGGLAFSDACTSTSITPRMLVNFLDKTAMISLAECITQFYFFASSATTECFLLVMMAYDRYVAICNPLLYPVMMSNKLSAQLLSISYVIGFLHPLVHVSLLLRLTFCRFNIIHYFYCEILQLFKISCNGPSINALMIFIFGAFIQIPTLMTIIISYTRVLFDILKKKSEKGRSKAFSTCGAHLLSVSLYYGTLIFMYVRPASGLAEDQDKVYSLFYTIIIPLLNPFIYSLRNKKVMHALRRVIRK
How it was run: as §1

OR5AK2 (Homo sapiens) = OR5AK2 (Homo sapiens) (UniProt Q8NH90)
Sequence of OR5AK2 (Homo sapiens) (Q8NH90 whole entry): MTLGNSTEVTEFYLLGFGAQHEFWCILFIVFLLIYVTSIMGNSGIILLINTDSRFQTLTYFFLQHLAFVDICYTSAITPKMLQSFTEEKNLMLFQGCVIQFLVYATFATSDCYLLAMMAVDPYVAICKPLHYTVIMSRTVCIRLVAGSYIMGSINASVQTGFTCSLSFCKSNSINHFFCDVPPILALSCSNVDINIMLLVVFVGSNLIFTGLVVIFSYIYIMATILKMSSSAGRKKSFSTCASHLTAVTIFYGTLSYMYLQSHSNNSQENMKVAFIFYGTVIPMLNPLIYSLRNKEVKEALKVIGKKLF
How it was run: as §1

OR5AP2 (Homo sapiens) = OR5AP2 (Homo sapiens) (UniProt Q8NGF4)
Sequence of OR5AP2 (Homo sapiens) (Q8NGF4 whole entry): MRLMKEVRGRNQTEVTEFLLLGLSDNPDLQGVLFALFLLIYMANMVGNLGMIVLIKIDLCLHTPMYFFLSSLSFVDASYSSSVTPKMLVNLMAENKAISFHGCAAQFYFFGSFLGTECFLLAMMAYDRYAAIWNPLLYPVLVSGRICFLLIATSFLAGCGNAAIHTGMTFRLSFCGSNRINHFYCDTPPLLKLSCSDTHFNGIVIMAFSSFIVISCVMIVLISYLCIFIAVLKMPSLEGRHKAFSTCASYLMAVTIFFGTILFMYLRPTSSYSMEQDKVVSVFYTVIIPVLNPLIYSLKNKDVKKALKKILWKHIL
How it was run: as §1

OR5AR1 (Homo sapiens) = OR5AR1 (Homo sapiens) (UniProt Q8NGP9)
Sequence of OR5AR1 (Homo sapiens) (Q8NGP9 whole entry): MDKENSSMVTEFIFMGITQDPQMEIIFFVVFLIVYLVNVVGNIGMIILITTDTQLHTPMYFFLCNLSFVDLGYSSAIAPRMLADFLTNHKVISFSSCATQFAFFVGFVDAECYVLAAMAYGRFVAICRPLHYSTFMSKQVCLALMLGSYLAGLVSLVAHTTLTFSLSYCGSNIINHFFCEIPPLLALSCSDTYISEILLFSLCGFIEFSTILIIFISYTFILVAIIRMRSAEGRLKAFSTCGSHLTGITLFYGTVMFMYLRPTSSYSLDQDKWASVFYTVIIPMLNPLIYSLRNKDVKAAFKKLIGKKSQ
How it was run: as §1

OR5AS1 (Homo sapiens) = OR5AS1 (Homo sapiens) (UniProt Q8N127)
Sequence of OR5AS1 (Homo sapiens) (Q8N127 whole entry): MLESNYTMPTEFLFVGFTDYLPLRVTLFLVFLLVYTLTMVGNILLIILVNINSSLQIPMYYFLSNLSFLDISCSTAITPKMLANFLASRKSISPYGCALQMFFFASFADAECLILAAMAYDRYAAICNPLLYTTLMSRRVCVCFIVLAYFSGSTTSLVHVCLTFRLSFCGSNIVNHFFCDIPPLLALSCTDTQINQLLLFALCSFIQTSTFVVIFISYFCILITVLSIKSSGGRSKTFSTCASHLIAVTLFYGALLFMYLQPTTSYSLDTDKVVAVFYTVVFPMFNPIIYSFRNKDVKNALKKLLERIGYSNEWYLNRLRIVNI
How it was run: as §1

OR5AU1 (Homo sapiens) = OR5AU1 (Homo sapiens) (UniProt Q8NGC0)
Sequence of OR5AU1 (Homo sapiens) (Q8NGC0 whole entry): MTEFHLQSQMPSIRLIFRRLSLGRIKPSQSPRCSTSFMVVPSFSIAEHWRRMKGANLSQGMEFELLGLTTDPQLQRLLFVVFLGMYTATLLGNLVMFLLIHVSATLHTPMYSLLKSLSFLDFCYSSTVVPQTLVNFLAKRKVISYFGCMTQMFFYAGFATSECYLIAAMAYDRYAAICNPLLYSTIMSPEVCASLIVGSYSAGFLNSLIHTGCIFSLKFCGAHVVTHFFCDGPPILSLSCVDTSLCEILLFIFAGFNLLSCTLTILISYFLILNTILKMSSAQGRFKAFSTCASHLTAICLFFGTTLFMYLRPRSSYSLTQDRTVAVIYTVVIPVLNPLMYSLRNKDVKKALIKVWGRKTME
How it was run: as §1

OR5B12 (Homo sapiens) = OR5B12 (Homo sapiens) (UniProt Q96R08)
Sequence of OR5B12 (Homo sapiens) (Q96R08 whole entry): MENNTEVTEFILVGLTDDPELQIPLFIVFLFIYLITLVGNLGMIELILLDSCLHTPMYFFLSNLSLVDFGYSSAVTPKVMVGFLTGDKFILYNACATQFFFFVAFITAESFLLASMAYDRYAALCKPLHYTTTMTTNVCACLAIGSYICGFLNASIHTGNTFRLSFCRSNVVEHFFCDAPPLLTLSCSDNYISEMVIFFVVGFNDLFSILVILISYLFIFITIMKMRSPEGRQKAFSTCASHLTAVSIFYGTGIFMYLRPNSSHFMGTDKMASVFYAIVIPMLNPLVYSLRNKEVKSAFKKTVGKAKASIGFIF
How it was run: as §1

OR5B17 (Homo sapiens) = target: T3, OR5B17 (Homo sapiens) (UniProt Q8NGF7)
T3 sequence (whole entry): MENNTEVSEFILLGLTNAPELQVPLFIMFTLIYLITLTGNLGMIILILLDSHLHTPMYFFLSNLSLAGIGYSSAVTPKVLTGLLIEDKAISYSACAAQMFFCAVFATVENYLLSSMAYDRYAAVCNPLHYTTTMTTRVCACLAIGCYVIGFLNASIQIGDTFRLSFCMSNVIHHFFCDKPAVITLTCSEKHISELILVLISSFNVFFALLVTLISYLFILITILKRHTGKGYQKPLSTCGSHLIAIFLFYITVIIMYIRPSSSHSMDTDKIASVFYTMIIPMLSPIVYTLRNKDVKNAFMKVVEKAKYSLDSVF
How it was run: as §1

OR5B2 (Homo sapiens) = OR5B2 (Homo sapiens) (UniProt Q96R09)
Sequence of OR5B2 (Homo sapiens) (Q96R09 whole entry): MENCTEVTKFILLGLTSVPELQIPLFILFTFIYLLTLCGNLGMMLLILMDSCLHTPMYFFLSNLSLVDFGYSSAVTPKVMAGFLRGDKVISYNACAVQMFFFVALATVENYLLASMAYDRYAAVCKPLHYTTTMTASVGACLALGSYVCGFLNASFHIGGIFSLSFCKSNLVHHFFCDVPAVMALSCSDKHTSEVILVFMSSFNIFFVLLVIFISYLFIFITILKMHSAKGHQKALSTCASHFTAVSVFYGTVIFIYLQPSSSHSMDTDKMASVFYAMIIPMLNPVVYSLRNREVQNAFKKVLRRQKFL
How it was run: as §1

OR5B2 E6D = tested on: OR5B2 E6D
Sequence of OR5B2 E6D (as listed by the source): as the sequence (Q96R09 whole entry) above, with E6D counted along it
How it was run: as §1

OR5B21 (Homo sapiens) = OR5B21 (Homo sapiens) (UniProt A6NL26)
Sequence of OR5B21 (Homo sapiens) (A6NL26 whole entry): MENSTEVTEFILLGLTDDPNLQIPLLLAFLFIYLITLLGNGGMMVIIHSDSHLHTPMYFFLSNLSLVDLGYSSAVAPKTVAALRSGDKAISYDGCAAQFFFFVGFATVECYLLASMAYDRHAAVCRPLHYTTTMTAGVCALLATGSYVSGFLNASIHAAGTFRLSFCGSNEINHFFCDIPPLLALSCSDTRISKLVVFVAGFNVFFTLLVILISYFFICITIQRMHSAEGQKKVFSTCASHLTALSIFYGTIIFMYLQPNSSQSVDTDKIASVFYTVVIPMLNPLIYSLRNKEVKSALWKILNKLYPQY
How it was run: as §1

OR5B3 (Homo sapiens) = OR5B3 (Homo sapiens) (UniProt Q8NH48)
Sequence of OR5B3 (Homo sapiens) (Q8NH48 whole entry): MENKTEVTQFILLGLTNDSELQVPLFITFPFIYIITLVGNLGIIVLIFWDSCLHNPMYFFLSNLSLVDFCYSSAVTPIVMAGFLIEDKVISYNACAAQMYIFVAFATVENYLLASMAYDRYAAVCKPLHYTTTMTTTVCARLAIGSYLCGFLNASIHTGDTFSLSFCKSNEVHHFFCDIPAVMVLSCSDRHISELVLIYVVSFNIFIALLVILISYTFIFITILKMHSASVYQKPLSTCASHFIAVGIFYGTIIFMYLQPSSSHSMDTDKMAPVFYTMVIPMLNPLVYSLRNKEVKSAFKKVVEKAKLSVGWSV
How it was run: as §1

OR5B3 I198V G247A = tested on: OR5B3 I198V G247A
How it was run: as §1

OR5BC C141R = tested on: OR5BC C141R
Sequence of OR5BC C141R (as listed by the source, stated change not applied): as the sequence (Q96R08 whole entry) above, with C141R counted along it
How it was run: as §1

OR5BH L80I I85M = tested on: OR5BH L80I I85M
How it was run: as §1

OR5BH L80I = tested on: OR5BH L80I
Sequence of OR5BH L80I (as listed by the source, stated change not applied): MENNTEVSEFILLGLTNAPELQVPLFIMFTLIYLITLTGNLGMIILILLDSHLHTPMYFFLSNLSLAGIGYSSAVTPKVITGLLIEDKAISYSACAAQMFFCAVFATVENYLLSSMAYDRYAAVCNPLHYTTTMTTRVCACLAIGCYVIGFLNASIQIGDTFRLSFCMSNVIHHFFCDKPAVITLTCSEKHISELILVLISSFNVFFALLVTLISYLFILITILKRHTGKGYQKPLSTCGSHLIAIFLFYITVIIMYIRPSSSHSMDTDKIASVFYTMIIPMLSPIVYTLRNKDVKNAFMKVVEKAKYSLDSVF
How it was run: as §1

OR5C1 (Homo sapiens) = OR5C1 (Homo sapiens) (UniProt Q8NGR4)
Sequence of OR5C1 (Homo sapiens) (Q8NGR4 whole entry): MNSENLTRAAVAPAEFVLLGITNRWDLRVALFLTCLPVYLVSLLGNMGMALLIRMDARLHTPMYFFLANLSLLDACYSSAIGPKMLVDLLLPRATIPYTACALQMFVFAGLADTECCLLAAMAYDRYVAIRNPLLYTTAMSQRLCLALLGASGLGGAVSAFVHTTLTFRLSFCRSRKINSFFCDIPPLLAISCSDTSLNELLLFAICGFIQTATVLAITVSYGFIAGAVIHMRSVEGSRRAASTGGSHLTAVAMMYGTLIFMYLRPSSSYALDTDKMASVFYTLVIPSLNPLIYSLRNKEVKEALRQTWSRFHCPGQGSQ
How it was run: as §1

OR5AC1 (Homo sapiens) = OR5AC1 (Homo sapiens) (UniProt P0C628)
Sequence of OR5AC1 (Homo sapiens) (P0C628 whole entry): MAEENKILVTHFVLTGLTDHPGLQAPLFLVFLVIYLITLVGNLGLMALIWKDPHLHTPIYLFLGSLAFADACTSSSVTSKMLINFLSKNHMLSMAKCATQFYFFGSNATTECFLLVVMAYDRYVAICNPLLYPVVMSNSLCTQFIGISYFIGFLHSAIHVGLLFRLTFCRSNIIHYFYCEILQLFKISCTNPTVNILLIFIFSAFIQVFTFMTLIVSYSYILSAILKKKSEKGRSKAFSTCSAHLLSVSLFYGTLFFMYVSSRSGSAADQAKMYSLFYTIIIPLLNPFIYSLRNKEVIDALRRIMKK
How it was run: as §1

OR5AL1 (Homo sapiens) = OR5AL1 (Homo sapiens) (UniProt P0C617)
Sequence of OR5AL1 (Homo sapiens) (P0C617 whole entry): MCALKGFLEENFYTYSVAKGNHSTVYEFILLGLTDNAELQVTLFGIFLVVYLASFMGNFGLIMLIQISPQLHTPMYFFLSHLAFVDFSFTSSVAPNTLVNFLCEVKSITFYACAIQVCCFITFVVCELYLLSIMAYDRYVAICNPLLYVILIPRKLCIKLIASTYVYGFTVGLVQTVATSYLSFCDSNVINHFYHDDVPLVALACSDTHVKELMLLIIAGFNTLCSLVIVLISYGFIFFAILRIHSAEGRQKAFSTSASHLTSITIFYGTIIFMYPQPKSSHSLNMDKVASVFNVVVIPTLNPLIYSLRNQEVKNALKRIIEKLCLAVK
How it was run: as §1

Measured: odorant receptor agonist call;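 further: active if original authors judged signal statistically different from baseline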

CC(=O)c1cc(C(C)(C)C)cc2c1CCC2(C)C
inactive: OR5AN1 (Homo sapiens)

C=CCOC(=O)Cc1ccccc1
inactive: OR5AC2 (Homo sapiens) | OR5AK2 (Homo sapiens) | OR5AN1 (Homo sapiens) | OR5AP2 (Homo sapiens) | OR5AR1 (Homo sapiens) | OR5AS1 (Homo sapiens) | OR5AU1 (Homo sapiens) | OR5B12 (Homo sapiens) | OR5B17 (Homo sapiens) | OR5B2 (Homo sapiens) | OR5B2 E6D | OR5B21 (Homo sapiens) | OR5B3 (Homo sapiens) | OR5B3 I198V G247A | OR5BC C141R | OR5BH L80I I85M | OR5BH L80I | OR5C1 (Homo sapiens)

CC(=O)c1cc2c(cc1C)C(C)(C)C(C)CC2(C)C (stereo unspecified)
inactive: OR5AN1 (Homo sapiens)

C=CCc1ccc(OC)cc1
inactive: OR5AC2 (Homo sapiens) | OR5B17 (Homo sapiens)

O=Cc1ccccc1
inactive: OR5AC2 (Homo sapiens) | OR5B17 (Homo sapiens)

O=CC=Cc1ccccc1
inactive: OR5AC2 (Homo sapiens) | OR5B17 (Homo sapiens)

Cc1c([N+](=O)[O-])c(C)c([N+](=O)[O-])c(C(C)(C)C)c1[N+](=O)[O-]
inactive: OR5AC1 (Homo sapiens) | OR5AC2 (Homo sapiens) | OR5AK2 (Homo sapiens) | OR5AL1 (Homo sapiens) | OR5AP2 (Homo sapiens) | OR5AR1 (Homo sapiens) | OR5AS1 (Homo sapiens) | OR5AU1 (Homo sapiens) | OR5B12 (Homo sapiens) | OR5B17 (Homo sapiens) | OR5B2 (Homo sapiens) | OR5B21 (Homo sapiens) | OR5B3 (Homo sapiens) | OR5C1 (Homo sapiens)
active: OR5AN1 (Homo sapiens)
